# Results reported in ChEMBL document CHEMBL1275253, “Human antimicrobial peptide LL-37 induces MefE/Mel-mediated macrolide resistance in Streptococcus pneumoniae” (2010).
# How the values were obtained:
# Format in all cases: functional
# Streptococcus pneumoniae [1] = test: Antimicrobial activity against mega::aad9-positive Streptococcus pneumoniae XZ8006 expressing PmefE-lacZ gene induced by pretreatment with 50 ug/ml of compound for 1 hr by microdilution method
# Summary of the method: (§1)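 Cultures grown to OD600 0.4, then split and pre-exposed 1 h to subinhibitory LL-37: 200 μg/ml for GA17457 and XZ7042, 50 for XZ8006 and XZ8009, 100 for XZ8004. Cells then at a final 2 × 10^5/ml in 5-fold-diluted TH with 0.5% yeast extract, added to serial dilutions. […] At least three independent experiments.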
# Streptococcus pneumoniae [2] = test: Antimicrobial activity against wild-type Streptococcus pneumoniae GA17457 by microdilution method
# Summary of the method: (§2)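 Broth microdilution adapted for cationic antimicrobial peptides. Cultures grown to OD600 0.4 without inducer. Bacteria at a final 2 × 10^5/ml in 5-fold-diluted TH medium with 0.5% yeast extract, added to serial dilutions of test agent. After 1 h at 37°C, samples plated on blood agar and incubated 16 h at 37°C with 5% CO2. MIC and MBC read. At least three independent experiments; one representative shown.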
# Streptococcus pneumoniae [3] = test: Antimicrobial activity against mega::aad9-positive Streptococcus pneumoniae XZ8004 expressing PmefE-lacZ gene induced by pretreatment with 100 ug/ml of compound for 1 hr by microdilution method; summary of the method: as §1
# Streptococcus pneumoniae [4] = test: Antimicrobial activity against mega::aad9-positive Streptococcus pneumoniae XZ8004 by microdilution method; summary of the method: as §2
# Streptococcus pneumoniae [5] = test: Antimicrobial activity against Streptococcus pneumoniae XZ7042 expressing PmefE-lacZ gene induced by pretreatment with 1 ug/ml of erythromycin for 1 hr by microdilution method
# Summary of the method: (§3)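 Cultures grown to OD600 0.4, split and pre-exposed 1 h to 1 μg/ml erythromycin. Final 2 × 10^5 bacteria/ml in 5-fold-diluted TH with 0.5% yeast extract, added to serial dilutions. After 1 h at 37°C, plated on blood agar. […] At least three independent experiments; one representative shown.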
# Streptococcus pneumoniae [6] = test: Antimicrobial activity against Streptococcus pneumoniae XZ7042 by microdilution method; summary of the method: as §2
# Streptococcus pneumoniae [7] = test: Antimicrobial activity against wild-type Streptococcus pneumoniae GA17457 expressing PmefE-lacZ gene induced by pretreatment with 200 ug/ml of compound for 1 hr by microdilution method; summary of the method: as §1
# Streptococcus pneumoniae [8] = test: Antimicrobial activity against Streptococcus pneumoniae XZ7042 expressing PmefE-lacZ gene induced by pretreatment with 200 ug/ml of compound for 1 hr by microdilution method; summary of the method: as §1
# Streptococcus pneumoniae [9] = test: Antimicrobial activity against wild-type Streptococcus pneumoniae GA17457 by Etest method
# Streptococcus pneumoniae [10] = test: Antimicrobial activity against mega::aad9-positive Streptococcus pneumoniae XZ8006 by Etest method
# Streptococcus pneumoniae [11] = test: Antimicrobial activity against wild-type Streptococcus pneumoniae GA17457 expressing PmefE-lacZ gene induced by pretreatment with 1 ug/ml of erythromycin for 1 hr by microdilution method; summary of the method: as §3
# Streptococcus pneumoniae [12] = test: Antimicrobial activity against mega::aad9-positive Streptococcus pneumoniae XZ8006 by microdilution method; summary of the method: as §2
# Streptococcus pneumoniae [13] = test: Antimicrobial activity against mefE-mel::aph3-positive Streptococcus pneumoniae XZ8009 by Etest method
# Streptococcus pneumoniae [14] = test: Antimicrobial activity against Streptococcus pneumoniae XZ7042 by Etest method
# Streptococcus pneumoniae [15] = test: Antimicrobial activity against mefE-mel::aph3-positive Streptococcus pneumoniae XZ8009 expressing PmefE-lacZ gene induced by pretreatment with 50 ug/ml of compound for 1 hr by microdilution method; summary of the method: as §1
# Streptococcus pneumoniae [16] = test: Antimicrobial activity against mega::aad9-positive Streptococcus pneumoniae XZ8004 by Etest method
# Streptococcus pneumoniae [17] = test: Antimicrobial activity against mefE-mel::aph3-positive Streptococcus pneumoniae XZ8009 by microdilution method; summary of the method: as §2
# Streptococcus pneumoniae [18] = test: Antimicrobial activity against Streptococcus pneumoniae XZ7042 expressing PmefE-lacZ gene induced by pretreatment with 200 ug/ml of LL-37 peptide for 1 hr by microdilution method; summary of the method: as §1
# Streptococcus pneumoniae [19] = test: Antimicrobial activity against wild-type Streptococcus pneumoniae GA17457 expressing PmefE-lacZ gene induced by pretreatment with 200 ug/ml of LL-37 peptide for 1 hr by microdilution method; summary of the method: as §1
# Streptococcus pneumoniae [20] = test: Antimicrobial activity against wild-type Streptococcus pneumoniae GA17457 expressing PmefE-lacZ gene induced by pretreatment with 1 ug/ml of compound for 1 hr by microdilution method; summary of the method: as §3
# Streptococcus pneumoniae [21] = test: Antimicrobial activity against mega::aad9-positive Streptococcus pneumoniae XZ8006 expressing PmefE-lacZ gene induced by pretreatment with 50 ug/ml of LL-37 peptide for 1 hr by microdilution method; summary of the method: as §1
# Streptococcus pneumoniae [22] = test: Antimicrobial activity against mega::aad9-positive Streptococcus pneumoniae XZ8004 expressing PmefE-lacZ gene induced by pretreatment with 100 ug/ml of LL-37 peptide for 1 hr by microdilution method; summary of the method: as §1
# Streptococcus pneumoniae [23] = test: Antimicrobial activity against mefE-mel::aph3-positive Streptococcus pneumoniae XZ8009 expressing PmefE-lacZ gene induced by pretreatment with 50 ug/ml of LL-37 peptide for 1 hr by microdilution method; summary of the method: as §1
# Streptococcus pneumoniae [24] = test: Antimicrobial activity against Streptococcus pneumoniae XZ7042 expressing PmefE-lacZ gene induced by pretreatment with 1 ug/ml of compound for 1 hr by microdilution method
# Summary of the method: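 Reporter: PmefE-lacZ integrated at bga in clinical isolate GA17457 (serotype 19A). Cultures grown to OD600 0.4, split, and grown 1 h with or without a subinhibitory 1 μg/ml inducer. […] Representative of ≥3 experiments.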
compound,measurement,setting,value
CC[C@H](C)[C@H](NC(=O)[C@H](CCCCN)NC(=O)[C@H](CCC(=O)O)NC(=O)[C@H](CCCCN)NC(=O)[C@H](CO)NC(=O)[C@H](CCCCN)NC(=O)[C@H](CCCNC(=N)N)NC(=O)[C@H](Cc1ccccc1)NC(=O)[C@H](Cc1ccccc1)NC(=O)[C@H](CC(=O)O)NC(=O)CNC(=O)[C@H](CC(C)C)NC(=O)[C@@H](N)CC(C)C)C(=O)NCC(=O)N[C@@H](CCCCN)C(=O)N[C@@H](CCC(=O)O)C(=O)N[C@@H](Cc1ccccc1)C(=O)N[C@@H](CCCCN)C(=O)N[C@@H](CCCNC(=N)N)C(=O)N[C@H](C(=O)N[C@H](C(=O)N[C@@H](CCC(N)=O)C(=O)N[C@@H](CCCNC(=N)N)C(=O)N[C@H](C(=O)N[C@@H](CCCCN)C(=O)N[C@@H](CC(=O)O)C(=O)N[C@@H](Cc1ccccc1)C(=O)N[C@@H](CC(C)C)C(=O)N[C@@H](CCCNC(=N)N)C(=O)N[C@@H](CC(N)=O)C(=O)N[C@@H](CC(C)C)C(=O)N[C@H](C(=O)N1CCC[C@H]1C(=O)N[C@@H](CCCNC(=N)N)C(=O)N[C@H](C(=O)N[C@@H](CCC(=O)O)C(=O)N[C@@H](CO)C(=O)O)[C@@H](C)O)C(C)C)[C@@H](C)CC)C(C)C)[C@@H](C)CC [CATHELICIDIN],MBC,Streptococcus pneumoniae [1],250 µg/mL
same,MIC,Streptococcus pneumoniae [1],125 µg/mL
same,MBC,Streptococcus pneumoniae [2],1000 µg/mL
same,MIC,Streptococcus pneumoniae [2],500 µg/mL
same,MBC,Streptococcus pneumoniae [3],250 µg/mL
same,MIC,Streptococcus pneumoniae [3],125 µg/mL
same,MBC,Streptococcus pneumoniae [4],500 µg/mL
same,MIC,Streptococcus pneumoniae [4],250 µg/mL
same,MBC,Streptococcus pneumoniae [5],> 2000 µg/mL
same,MIC,Streptococcus pneumoniae [5],2000 µg/mL
same,MBC,Streptococcus pneumoniae [6],1000 µg/mL
same,MIC,Streptococcus pneumoniae [6],500 µg/mL
same,MBC,Streptococcus pneumoniae [7],> 2000 µg/mL
same,MIC,Streptococcus pneumoniae [7],2000 µg/mL
same,MBC,Streptococcus pneumoniae [8],> 2000 µg/mL
same,MIC,Streptococcus pneumoniae [8],2000 µg/mL
same,MIC,Streptococcus pneumoniae [9],12 µg/mL
same,MIC,Streptococcus pneumoniae [10],0.125 µg/mL
same,MBC,Streptococcus pneumoniae [11],> 2000 µg/mL
same,MIC,Streptococcus pneumoniae [11],2000 µg/mL
same,MBC,Streptococcus pneumoniae [12],250 µg/mL
same,MIC,Streptococcus pneumoniae [12],125 µg/mL
same,MIC,Streptococcus pneumoniae [13],0.125 µg/mL
same,MIC,Streptococcus pneumoniae [14],12 µg/mL
same,MBC,Streptococcus pneumoniae [15],250 µg/mL
same,MIC,Streptococcus pneumoniae [15],64 µg/mL
same,MIC,Streptococcus pneumoniae [16],0.125 µg/mL
same,MBC,Streptococcus pneumoniae [17],250 µg/mL
same,MIC,Streptococcus pneumoniae [17],125 µg/mL
CC[C@H]1OC(=O)[C@H](C)[C@@H](O[C@H]2C[C@@](C)(OC)[C@@H](O)[C@H](C)O2)[C@H](C)[C@@H](O[C@@H]2O[C@H](C)C[C@H](N(C)C)[C@H]2O)[C@](C)(O)C[C@@H](C)C(=O)[C@H](C)[C@@H](O)[C@]1(C)O [ERYTHROMYCIN],MBC,Streptococcus pneumoniae [18],32 µg/mL
same,MIC,Streptococcus pneumoniae [18],16 µg/mL
same,MBC,Streptococcus pneumoniae [19],32 µg/mL
same,MIC,Streptococcus pneumoniae [19],8 µg/mL
same,MBC,Streptococcus pneumoniae [2],16 µg/mL
same,MIC,Streptococcus pneumoniae [2],2 µg/mL
same,MBC,Streptococcus pneumoniae [20],> 64 µg/mL
same,MIC,Streptococcus pneumoniae [20],8 µg/mL
same,MBC,Streptococcus pneumoniae [4],4 µg/mL
same,MIC,Streptococcus pneumoniae [4],0.25 µg/mL
same,MBC,Streptococcus pneumoniae [6],8 µg/mL
same,MIC,Streptococcus pneumoniae [6],1 µg/mL
same,MBC,Streptococcus pneumoniae [21],4 µg/mL
same,MIC,Streptococcus pneumoniae [21],0.5 µg/mL
same,MBC,Streptococcus pneumoniae [12],4 µg/mL
same,MIC,Streptococcus pneumoniae [12],0.5 µg/mL
same,MBC,Streptococcus pneumoniae [22],4 µg/mL
same,MIC,Streptococcus pneumoniae [22],0.5 µg/mL
same,MBC,Streptococcus pneumoniae [23],2 µg/mL
same,MIC,Streptococcus pneumoniae [23],0.125 µg/mL
same,MBC,Streptococcus pneumoniae [24],> 64 µg/mL
same,MIC,Streptococcus pneumoniae [24],4 µg/mL
same,MBC,Streptococcus pneumoniae [17],4 µg/mL
same,MIC,Streptococcus pneumoniae [17],0.5 µg/mL
